How the values were obtained:
[1] = molecular target: T1, B2 bradykinin receptor (Homo sapiens, UniProt P30411); experiment: Displacement of [3H]bradykinin from human recombinant B2 receptor expressed in HEK293 cells; type: cell-based
T1 sequence (P30411 whole entry): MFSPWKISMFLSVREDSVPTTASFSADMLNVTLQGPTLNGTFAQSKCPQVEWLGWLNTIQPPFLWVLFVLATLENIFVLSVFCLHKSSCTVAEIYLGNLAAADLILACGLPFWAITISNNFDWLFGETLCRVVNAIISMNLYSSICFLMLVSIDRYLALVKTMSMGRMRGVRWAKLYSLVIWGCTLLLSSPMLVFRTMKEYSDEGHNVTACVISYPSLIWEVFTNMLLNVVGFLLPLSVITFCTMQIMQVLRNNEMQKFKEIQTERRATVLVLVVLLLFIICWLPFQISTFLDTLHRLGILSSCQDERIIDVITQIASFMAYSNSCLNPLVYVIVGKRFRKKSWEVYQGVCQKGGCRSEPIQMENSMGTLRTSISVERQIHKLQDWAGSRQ

[2] = molecular target: T1, B2 bradykinin receptor; experiment: Antagonist activity at B2 receptor in human HF15 cells assessed as inhibition of bradykinin-induced calcium mobilization; type: functional, cell-based
[3] = molecular target: Cytochrome P450 2C19 (Homo sapiens, UniProt P33261); experiment: Inhibition of human CYP2C19 by microtiter plate assay; type: ADME
[4] = molecular target: Cytochrome P450 3A4 (Homo sapiens, UniProt P08684); experiment: Inhibition of human CYP3A4 by microtiter plate assay; type: ADME
[5] = Metabolic stability in human liver microsomes at 1 uM by HPLC; type: ADME, Microsome; conditions: read-out: Stability
Summary of the method: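 Test compound was incubated with liver microsomes for 30 min. Stability is expressed as the percentage of parent compound remaining at the end of incubation.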

[6] = Aqueous solubility of the compound; type: physicochemical; conditions: aqueous solution
[7] = molecular target: T2, B2 bradykinin receptor (Cavia porcellus, UniProt O70526); experiment: Displacement of [3H]bradykinin from guinea pig B2 receptor
T2 sequence (O70526 whole entry): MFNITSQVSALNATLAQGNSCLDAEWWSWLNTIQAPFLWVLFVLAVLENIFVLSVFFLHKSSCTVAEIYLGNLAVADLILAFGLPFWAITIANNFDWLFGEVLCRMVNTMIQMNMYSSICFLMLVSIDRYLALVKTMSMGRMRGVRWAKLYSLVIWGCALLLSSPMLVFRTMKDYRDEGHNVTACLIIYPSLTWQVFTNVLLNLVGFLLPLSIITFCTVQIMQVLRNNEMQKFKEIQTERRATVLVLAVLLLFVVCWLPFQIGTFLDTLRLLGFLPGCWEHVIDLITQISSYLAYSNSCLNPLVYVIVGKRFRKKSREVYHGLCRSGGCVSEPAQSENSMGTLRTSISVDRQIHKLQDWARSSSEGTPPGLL

[8] = Displacement of [3H]bradykinin from B2 receptor N107A mutant
[9] = molecular target: T1, B2 bradykinin receptor; experiment: Displacement of [3H]bradykinin from wild-type B2 receptor
Summary of the method: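 Specific binding of [³H]-BK to recombinant human B₂ receptor expressed in HEK293 cells. Displacement by test compound is reported as IC₅₀. Values are the numerical average of at least two experiments.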

Chain of Cytochrome P450 3A4 (P08684 whole entry): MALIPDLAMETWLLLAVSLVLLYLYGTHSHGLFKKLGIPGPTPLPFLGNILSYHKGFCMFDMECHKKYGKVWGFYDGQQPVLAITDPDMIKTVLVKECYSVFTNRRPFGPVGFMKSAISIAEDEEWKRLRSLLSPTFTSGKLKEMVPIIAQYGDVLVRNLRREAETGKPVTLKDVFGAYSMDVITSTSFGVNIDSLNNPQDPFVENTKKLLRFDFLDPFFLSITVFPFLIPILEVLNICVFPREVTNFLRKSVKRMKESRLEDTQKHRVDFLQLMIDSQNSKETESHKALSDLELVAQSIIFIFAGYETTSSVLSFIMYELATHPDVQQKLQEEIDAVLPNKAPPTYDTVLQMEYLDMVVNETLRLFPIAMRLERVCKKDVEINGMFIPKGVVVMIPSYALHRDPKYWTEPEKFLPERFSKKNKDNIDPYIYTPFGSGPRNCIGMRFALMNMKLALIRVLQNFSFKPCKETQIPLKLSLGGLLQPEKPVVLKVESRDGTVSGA
Chain of Cytochrome P450 2C19 (P33261 whole entry): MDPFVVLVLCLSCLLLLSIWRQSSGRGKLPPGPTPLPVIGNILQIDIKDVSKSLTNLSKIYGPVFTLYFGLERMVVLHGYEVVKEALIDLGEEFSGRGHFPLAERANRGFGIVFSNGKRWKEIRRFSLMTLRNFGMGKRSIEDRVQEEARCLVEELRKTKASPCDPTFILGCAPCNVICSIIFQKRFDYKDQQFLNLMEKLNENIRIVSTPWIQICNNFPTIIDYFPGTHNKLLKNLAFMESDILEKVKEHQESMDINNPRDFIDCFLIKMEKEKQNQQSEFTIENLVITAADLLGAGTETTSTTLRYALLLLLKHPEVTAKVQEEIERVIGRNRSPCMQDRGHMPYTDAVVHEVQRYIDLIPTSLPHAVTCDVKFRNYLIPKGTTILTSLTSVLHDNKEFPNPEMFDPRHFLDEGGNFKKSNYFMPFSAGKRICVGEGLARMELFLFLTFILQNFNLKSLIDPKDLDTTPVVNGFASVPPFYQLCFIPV

| SMILES | IC50 [1] | IC50 [2] | also measured |
| --- | --- | --- | --- |
| Cc1cc(-c2ccnn2C)c2cccc(OCc3c(Cl)cncc3Cn3ccccc3=O)c2n1 | 5.1 nM | 3.6 nM |  |
| Cc1cc(-c2conc2C)c2cccc(OCc3c(Cl)cncc3Cl)c2n1 | 430 nM | 3800 nM |  |
| Cc1cc(-c2ccnn2C)c2cccc(OCc3c(Cl)cncc3Sc3nccn3C)c2n1 | 18 nM | 43 nM |  |
| Cc1cc(-c2ccnn2C)c2cccc(OCc3c(Cl)cncc3CNS(C)(=O)=O)c2n1 | 14 nM | 110 nM |  |
| Cc1cc(-c2nncn2C)c2cccc(OCc3c(Cl)cncc3Cl)c2n1 | 7100 nM |  |  |
| Cc1cc(-c2nccs2)c2cccc(OCc3c(Cl)cncc3Cl)c2n1 | 420 nM | 480 nM |  |
| Cc1cc(-c2ccnn2C)c2cccc(OCc3c(Cl)cncc3CNC(=O)C(C)C)c2n1 | 7.8 nM | 2.3 nM |  |
| Cc1cc(-c2ccnn2C)c2cccc(OCc3c(Cl)cncc3SCC(=O)N(C)C)c2n1 | 7.5 nM | 24 nM |  |
| Cc1cc(-c2nccn2C)c2cccc(OCc3c(Cl)cncc3Cl)c2n1 | 90 nM | 760 nM |  |
| Cc1cc(-c2ccnn2C)c2cccc(OCc3c(C)ccnc3CNC(=O)C(C)C)c2n1 | 5.4 nM | 3.8 nM | IC50 [3]: > 5000 nM; IC50 [4]: 3100 nM; remaining at 1 µM [5]: 13% |
| Cc1cc(-c2ccnn2C)c2cccc(OCc3c(Cl)cncc3OCC(=O)N(C)C)c2n1 | 6.5 nM | 91 nM |  |
| CC(=O)NCc1cncc(Cl)c1COc1cccc2c(-c3ccnn3C)cc(C)nc12 | 12 nM | 24 nM |  |
| Cc1cc(-n2ccnc2C)c2cccc(OCc3c(Cl)cncc3Cl)c2n1 | 200 nM | 1300 nM |  |
| Cc1cc(-c2scnc2Cl)c2cccc(OCc3c(Cl)cncc3Cl)c2n1 | 980 nM | 2500 nM |  |
| Cc1ccc2cccc(OCc3c(Cl)cccc3Cl)c2n1 |  |  | solubility [6]: < 1 µM |
| Cc1cc(-n2ccnc2)c2cccc(OCc3c(Cl)cncc3Cl)c2n1 | 580 nM | 2500 nM | solubility [6]: > 50 µM |
| Cc1cc(-c2cc[nH]n2)c2cccc(OCc3c(Cl)cncc3Cl)c2n1 | 310 nM | 350 nM |  |
| Cc1cc(-n2cccn2)c2cccc(OCc3c(Cl)cncc3Cl)c2n1 | 32 nM | 920 nM |  |
| Cc1cc(-c2ccnn2C)c2cccc(OCc3ccncc3Cl)c2n1 | 517 nM | 1600 nM |  |
| Cc1cc(-c2ncsc2C)c2cccc(OCc3c(Cl)cncc3Cl)c2n1 | 64 nM | 400 nM |  |
| Cc1cc(C)c2cccc(OCc3c(Cl)ccc(S(=O)(=O)N4CCC[C@H]4C(=O)CCCNC(=O)c4ccc(C(=N)N)cc4)c3Cl)c2n1 | 0.67 nM |  |  |
| Cc1cc(-c2cn[nH]c2C)c2cccc(OCc3c(Cl)cncc3Cl)c2n1 | 3600 nM | 6300 nM |  |
| Cc1cc(-c2ncsc2Cl)c2cccc(OCc3c(C)ccnc3Cn3cccc(C(F)(F)F)c3=O)c2n1 | 10 nM | 1.3 nM | IC50 [3]: 300 nM; IC50 [4]: 300 nM; remaining at 1 µM [5]: 34% |
| Cc1cc(-c2ccnn2C)c2cccc(OCc3c(Cl)cncc3CNC(=O)N(C)C)c2n1 | 6.6 nM | 2.8 nM |  |
| Cc1ccc2cccc(OCc3c(Cl)ccc(N(C)C(=O)CNC(=O)/C=C/c4ccc(C(F)(F)F)cc4)c3C#N)c2n1 |  |  | IC50 [7]: 0.3 nM |

| SMILES | IC50 [1] | IC50 [2] | also measured |
| --- | --- | --- | --- |
| CC(=O)OCc1cncc(Cl)c1C(=O)c1cccc2c(-c3ccnn3C)cc(C)nc12 | 6 nM | 260 nM |  |
| Cc1ccc2cccc(OCc3c(Cl)cncc3Cl)c2n1 | 5300 nM |  |  |
| Cc1cc(-c2ccnn2C)c2cccc(OCc3c(C)ccnc3CNC(=O)C3CCCCC3)c2n1 | 10 nM | 1.8 nM | IC50 [3]: 1600 nM; IC50 [4]: 2500 nM; remaining at 1 µM [5]: 17% |
| Cc1cc(-c2nscc2C)c2cccc(OCc3c(Cl)cncc3Cl)c2n1 | 20 nM | 70 nM |  |
| Cc1cc(-c2ncsc2Cl)c2cccc(OCc3c(Cl)cncc3Cl)c2n1 | 210 nM | 730 nM | remaining at 1 µM [5]: 35% |
| Cc1cc(-c2cncn2C)c2cccc(OCc3c(Cl)cncc3Cl)c2n1 | 4400 nM |  |  |
| Cc1cc(-c2ncc(C)n2C)c2cccc(OCc3c(Cl)cncc3Cl)c2n1 | 200 nM | 3400 nM |  |
| Cc1cc(-c2cscn2)c2cccc(OCc3c(Cl)cncc3Cl)c2n1 | 80 nM | 300 nM |  |
| Cc1cc(-c2ocnc2C)c2cccc(OCc3c(Cl)cncc3Cl)c2n1 | 6050 nM | > 5000 nM |  |
| Cc1cc(-c2cncs2)c2cccc(OCc3c(Cl)cncc3Cl)c2n1 | 135 nM | 420 nM |  |
| Cc1cc(-c2ccnn2C)c2cccc(OCc3c(Cl)cncc3Sc3nccs3)c2n1 | 50 nM | 29 nM | IC50 [8]: 2300 nM; IC50 [9]: 470 nM |
| Cc1cc(-c2ccnn2C)c2cccc(OCc3c(Cl)cncc3Cn3cccc(C(F)(F)F)c3=O)c2n1 | 4 nM | 1.4 nM |  |
| Cc1cc(-c2ccnn2C)c2cccc(OCc3c(Cl)cncc3Cl)c2n1 | 50 nM | 180 nM | remaining at 1 µM [5]: 7% |
| Cc1cc(-c2ncnn2C)c2cccc(OCc3c(Cl)cncc3Cl)c2n1 | 68 nM | 2400 nM |  |
| Cc1cc(-c2ccnn2C)c2cccc(OCc3c(Cl)cncc3COC(=O)N(C)C)c2n1 | 8.3 nM | 12 nM |  |
| Cc1cc(-c2ccnn2C)c2cccc(OCc3c(Cl)cncc3CCC(=O)N(C)C)c2n1 | 36 nM | 73 nM |  |
| Cc1cc(-c2ccnn2C)c2cccc(OCc3c(C)ccnc3Cn3cccc(C(F)(F)F)c3=O)c2n1 | 8.8 nM | 0.54 nM | IC50 [3]: > 5000 nM; IC50 [4]: > 5000 nM; remaining at 1 µM [5]: 45% |
| Cc1cc(-c2ccnn2C)c2cccc(OCc3c(Cl)cncc3CCC(N)=O)c2n1 | 33 nM | 190 nM |  |
| Cc1cc(C)c2cccc(OCc3c(Cl)ccc(S(=O)(=O)NC4(C(=O)N5CCN(C(=O)[C@@H](N)CCC[N+](C)(C)C)CC5)CCOCC4)c3Cl)c2n1 [FASITIBANT CHLORIDE] | 0.05 nM |  |  |
| Cc1cc(-c2csnc2C)c2cccc(OCc3c(Cl)cncc3Cl)c2n1 | 200 nM | 330 nM |  |
| Cc1cc(-c2ccnn2C)c2cccc(OCc3c(Cl)cncc3COc3ccccn3)c2n1 | 140 nM | 260 nM |  |
| Cc1cc(-c2n[nH]cc2C)c2cccc(OCc3c(Cl)cncc3Cl)c2n1 | 110 nM | 390 nM | remaining at 1 µM [5]: 19% |
| Cc1cc(-c2scnc2C)c2cccc(OCc3c(Cl)cncc3Cl)c2n1 | 110 nM | 67 nM |  |
| Cc1cc(-c2ccnn2C)c2cccc(OCc3c(Cl)cncc3[S+]([O-])CC(=O)N(C)C)c2n1 (centres undefined) | 37 nM | 76 nM |  |
